Assay outcomes as filed in PubChem BioAssay.
Compounds with a hit are over-represented: about 2.2% of the library has one in this group of screens.
b-catenin transl = modulators of beta-catenin nuclear translocation, primary screen, imaging, HeLa cells, immunofluorescence, high-content | nuclear translocation activity, % at 5 µM | hit rate 0.3% among 190,000 | AID 1665, 2009;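 active means nuclear translocation activity above 50% at 5 µM, with a well cell count of 50 or more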;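 further: per-cell ratio of nuclear to cytoplasmic median beta-catenin stain intensity; plate controls were DMSO negative control for no effect and GSK-3 inhibitor IX positive control for full effect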
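Assay system: human HeLa cells, native beta-catenin; doses: 5 µM primary, 0.02–20 µM confirmation; incubation: compound treatment 24 h, 37°C, 5% CO2; technique: fluorescence imaging of beta-catenin antibody stain plus DAPI; measure: % activation, nuclear-to-cytoplasmic median beta-catenin signal ratio per cell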
MT stabilizer = microtubule stabilizers in HeLa cells, primary screen, imaging, high-content imaging | HeLa tubulin immunostaining HCS, 24 h; share of cells brighter than vehicle mean+2SD | hit rate 0.83% among 200,000 | % tubulin-high responders, % at 10 µM;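 active means plate Z-score above 3 for both tubulin-high and condensed-nucleus cell shares, with cell loss under 80%, at 10 µM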;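 further: anti alpha tubulin signal scored within the nucleus-defined area of each cell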
APP 5UTR inh = inhibitors of APP translation via 5'UTR reporter, primary screen, APP 5'UTR luciferase, SH-SY5Y cells; AID 1285, 2008; inhibition, % at 2 µM; SH-SY5Y APP 5'UTR-luciferase reporter, luminescence; hit rate 0.82% among 190,000;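 active means inhibition above a set limit, derived from the sample mean plus 3 SD, cut at about 45% in these data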
BaF3 tox = parental Ba/F3 cell viability inhibition, counter-screen for JAK2V617F inhibitor project, murine pro-B, CellTiter-Glo luminescence. hit rate 1.1% among 220,000. CellTiter-Glo ATP luminescence. AID 1486, 2009. inhibition, % at 5.6 µM;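 active means inhibition above a per-campaign cutoff, the mean inhibition of all tested compounds plus 3 SD, cut at about 27% in these data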;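 further: 0% = DMSO wells and 100% = JAK Inhibitor I control wells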
Ba/F3 V617F tox = reduced viability of JAK2V617F-dependent Ba/F3 cells, primary screen, JAK2V617F inhibitor project, cell-based, Ba/F3 EpoR-JAK2V617F, luminescence; ATP luminescence; inhibition, % at 5.6 µM; hit rate 1.1% among 220,000;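 active means inhibition above the campaign mean plus 3 SD over all tested compounds, cut at about 24% in these data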;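 further: cytokine-independent growth of Ba/F3 cells driven by EpoR plus mutant JAK2; 0% = DMSO-treated cells and 100% = JAK inhibitor I control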
IEC-6 tox = cytotoxicity in IEC-6 intestinal epithelial cells, primary screen, cytotoxicity control for KLF5 inhibitor project, cell-based, luminescence. IEC-6 cytotoxicity, luminescence viability. inhibition, % at 5 µM. hit rate 0.78% among 290,000; in the data active means inhibition above about 22%;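 further: 0% = plate median of test compound wells and 100% = cytotoxic reference compound wells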
* hit, by the source's call; . = not tested or not shown.

SMILES	b-catenin transl	MT stabilizer	APP 5UTR inh	BaF3 tox	Ba/F3 V617F tox	IEC-6 tox
Cc1cc(C)c2cc3c(N)c(C(=O)N4CCOCC4)sc3nc2c1	0	4	-86	2	1	2
O=C(O)c1ccccc1C(=O)Nc1ccc(-c2csc(-c3ccccc3)n2)cc1	2	2	-60	6	2	1
CCCCS(=O)(=O)N1CCCC(C(=O)Oc2ccc(Cl)cc2)C1 (centres undefined)	.	.	.	.	.	1
CN1/C(=C\C=C2/C(=O)Oc3ccccc3C2=O)C(C)(C)c2ccccc21	-8	1	-52	7	-1	6
CCC(C)(C)NC(=O)C(c1cccc(OC)c1OC)N(C(=O)CCC(=O)Nc1cc(C)on1)C(C)C (centres undefined)	.	.	.	.	.	7
Cc1ccccc1NCC(=O)N/N=C\c1ccc2c(c1)OCO2	-5	2	-19	6	2	-1
CCC(=O)Nc1nonc1-c1nc2ccccc2n1Cc1cccc2ccccc12	101*	13	89*	5	-1	5
CN1c2cccc3cccc(c23)N(C)C1(C)C	.	2	3	58*	27*	5
Cc1cc(N2CCN(c3nc4ccccc4s3)CC2)n2ncnc2n1	1	2	12	48*	44*	5
CCOC(=O)c1cnc2sc3c(n2c1=O)CCCC3	-4	3	-25	64*	72*	12
COc1ccc(NC(=O)CSc2nc3ccccc3c3nc4ccccc4n23)cc1	28	25*	81*	5	-1	-3
COc1ccc(C(=O)/C=C/C(=O)N(CC(=O)NC2CCCCC2)CC2CCCO2)c(O)c1 (centres undefined)	-1	3	71*	4	3	11
CCOC(=O)N1CCN(Cc2cc(Cl)c3cccnc3c2O)CC1	-3	5	83*	10	3	14
Cc1ccc(Sc2cc(NCCCO)c([N+](=O)[O-])c3nonc23)cc1	0	.	.	4	6	5
CCC(CO)NC1=C([N+](=O)[O-])C(=O)CC(C)(C)C1 (centres undefined)	2	5	-2	7	4	-3
CCCCN(C(=O)NCCCCCCNC(=O)N(CCCC)C1CCS(=O)(=O)C1)C1CCS(=O)(=O)C1 (centres undefined)	.	.	.	.	.	-4
Cc1cc(NC2CCCCC2)nc2ccccc12	0	4	-4	6	6	19
Cc1c(C(C)C)c(=O)n(-c2ccc(S(=O)(=O)NCc3ccccc3)cc2)n1C	2	3	8	72*	42*	6
COc1ccc(N(Cc2ccccc2)N=O)cc1	.	.	.	.	.	3
Cn1cc(CN2CCN(c3ncccn3)CC2)c(-c2cccc(Cl)c2)n1	0	4	-4	2	-1	-3
Fc1ccccc1CNc1ncnc2sccc12	.	.	.	.	.	16
O=C(COC(=O)c1cc(-c2ccccc2Cl)nc2ccccc12)Nc1ncc(C(F)(F)F)cc1Cl	0	4	49*	0	-4	-2
Fc1ccc(-c2cn(-c3ccccc3)c3[n+]2CCS3)cc1	0	.	.	60*	55*	0
CCOC(=O)N1CCN(C(=O)CN(c2ccc(OCC)cc2)S(C)(=O)=O)CC1	-1	2	12	2	-3	2
Cc1ccccc1N=C/C=C1\N(C)c2ccccc2C1(C)C	0	1	-14	48*	1	-1
SMILES	b-catenin transl	MT stabilizer	APP 5UTR inh	BaF3 tox	Ba/F3 V617F tox	IEC-6 tox
O=C1NC(=Nc2ccccc2)S/C1=C\c1cccn1-c1ccccc1	10	21*	-5	2	-3	2
S=C(Nc1ccccc1)Nc1nc2ccccc2n1CCOc1ccccc1	2	30*	-2	2	-3	1
Cc1cc2c(Nc3ccccc3)ncnc2s1	1	6	-13	5	-4	20
O=C(Nc1ccc(Nc2ccccc2)cc1)C(Cl)(Cl)Cl	.	4	6	50*	-4	-6
CC(C)c1ccc(S(=O)(=O)/N=C2/C=C(Sc3ncn[nH]3)C(=O)c3ccccc32)cc1	0	4	34	74*	54*	39*
COc1cc2c(cc1OC)CN(C(C)C(=O)N1CCc3ccccc31)CC2 (centres undefined)	.	47*	2	6	0	1
Cc1ccc(O)c(/C=N/NC(=O)C2=NNC(c3ccccc3)(c3ccccc3)C2)c1	0	4	78*	4	-4	-3
Cn1c(=O)c2cc(S(=O)(=O)Nc3cc(C(=O)O)cc(C(=O)O)c3)ccc2n(C)c1=O	-1	4	-8	6	-1	-8
CCC1CCCCN1CCCNC(=O)c1ccc(N2CCOCC2)c(NS(=O)(=O)c2ccc(OC)cc2)c1 (centres undefined)	-2	3	0	52*	-8	-2
CCc1ccc(/C=N/NC(=O)c2cc(-c3ccccc3OC)nc3ccccc23)s1	2	1	.	4	0	1
CCOC(=O)N1CCN(c2c(NCc3ccc(Cl)cc3)c(=O)c2=O)CC1	.	7	36	69*	35*	19
Cc1ccc(-c2c(C(=O)N/N=C/c3c[nH]c4ccccc34)nnn2-c2nonc2N)cc1	.	.	.	.	.	8
CCOC(=O)C1(C)NC(c2ccco2)C2C(=O)N(c3ccc(C)cc3)C(=O)C21 (centres undefined)	.	4	-8	2	-1	-5
COc1ccc(N2CCN(C(C)C(=O)N3CCc4ccccc43)CC2)cc1 (centres undefined)	.	.	.	.	.	6
CC(C)Sc1cc(Cl)nc(NC(=O)Nc2ccccc2)n1	.	.	.	.	.	-4
NC(=S)N=Nc1c(O)[nH]c2ccccc12	-4	4	11	4	1	0
Cc1cc(C)cc(N(CCC(=O)O)S(=O)(=O)c2ccc(Cl)cc2)c1	-2	7	-25	2	5	4
COc1ccccc1NC(=O)Cc1nnc(SCC(=O)c2ccc(F)cc2)n1C	.	.	.	.	.	1
CCCCCNC1=CC(=O)CC(c2ccccc2)C1 (centres undefined)	.	47*	8	5	0	3
COc1ccccc1NC(=O)c1cnc(Nc2ccccc2OC)c2ccccc12	118*	35*	94*	83*	85*	69*
O=C(CSc1nnc(NC(=O)C2CC2)s1)Nc1ccccc1Cl	.	.	.	.	.	1
COc1ccc(OC)c(/C=N/Nc2nncn2/N=C/c2cc(OC)ccc2OC)c1	.	32*	11	5	6	19
Oc1[nH]c2ccccc2c1N=NC(=S)N1CCOCC1	2	.	.	59*	54*	48*
O=C(NC(=S)Nc1ccccc1N1CCCCC1)c1ccco1	-1	3	-27	4	-3	6
CCOC(=O)[C@@H]1[C@H]2COc3ccccc3[C@@H]2N2C(=O)N(c3cccc(Cl)c3)C(=O)[C@@]12C	.	.	.	.	.	-4
